Data from ChEMBL document CHEMBL4513216, “Probing the Open Global Health Chemical Diversity Library for Multistage-Active Starting Points for Next-Generation Antimalarials” (ACS Infect Dis, 2020).

Experiment: Toxicity liver stage against HepG2, at 10uM
Type: cell-based
Set-up: test concentration 10 uM, cell line HepG2-A16-CD81EGFP
Settings: human, HepG2-A16-CD81EGFP cells; read-out: INHIBITION
Summary of the method: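 Uninfected HepG2-A16-CD81EGFP cells, 3 × 10^3 per well, 1536-well, plated on prespotted compound at 10 μM final, parasite-free screening media added to match infected plates; puromycin 10 μM positive, DMSO 0.5% negative; run in parallel with 48 h PbLuc assay at 37 °C, 5% CO2; viability by CellTiter-Glo luminescence, normalized to controls.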

**Q.** For `CC(=O)NC[C@H]1C[C@@H]2CCN1C[C@@H]2c1cc(-c2cccs2)nn1C`, which cytotoxicity at 10 µM is on record?
**A.** The cytotoxicity at 10 µM was -7.99%.

**Q.** Which cytotoxicity at 10 µM does the source give for `CC(=O)N1N=C(c2ccccc2)OC1C(=O)NCCc1ccc(C)cc1` (stereo unspecified) here?
**A.** The cytotoxicity at 10 µM was 0.0915%.

**Q.** For `CC(=O)N1N=C(c2ccco2)OC1C(=O)NCCc1ccc(F)cc1` (stereo unspecified), which cytotoxicity at 10 µM is on record?
**A.** Its cytotoxicity at 10 µM is -1.92%.

**Q.** For `COc1cccc(-c2nc(C)c(C(=O)N[C@H](CO)CCSC)s2)c1`, which cytotoxicity at 10 µM is on record?
**A.** The cytotoxicity at 10 µM was 4.63%.

**Q.** With `O=C(c1cc(=O)c(OCc2ccccc2F)co1)N1CCCC1` as the compound, how does the cytotoxicity at 10 µM read?
**A.** Its cytotoxicity at 10 µM is -0.321%.

**Q.** Which cytotoxicity at 10 µM does the source give for `Cc1ccc(S(=O)(=O)Nc2ccc(N3CCOCC3)cn2)cc1` here?
**A.** Its cytotoxicity at 10 µM is 3.92%.

**Q.** For `CCCn1nc(C(=O)NC2(c3ccc(Cl)cc3)CCCC2)ccc1=O`, which cytotoxicity at 10 µM is on record?
**A.** The cytotoxicity at 10 µM was 9.46%.

**Q.** Which cytotoxicity at 10 µM does the source give for `CCC(C)(CC(=O)OC)NCc1nc(C)no1` (stereo unspecified) here?
**A.** The cytotoxicity at 10 µM was -5.69%.

**Q.** With `CCC(CC)(CNC(=O)OC(C)(C)C)NC(=O)C1CCOCC1` as the compound, how does the cytotoxicity at 10 µM read?
**A.** The cytotoxicity at 10 µM was 1.85%.

**Q.** With `CCOCCCC(=O)Nc1[nH]nc(-c2ccncc2)c1C` as the compound, how does the cytotoxicity at 10 µM read?
**A.** Its cytotoxicity at 10 µM is 7.98%.

**Q.** Which cytotoxicity at 10 µM does the source give for `Clc1ccccc1CNC(Cn1cncn1)c1ccccc1` (stereo unspecified) here?
**A.** Its cytotoxicity at 10 µM is -2.88%.

**Q.** For `O=C(CNC(=O)C1CCCC1)NCc1cnn(-c2ccc(F)cc2F)c1`, which cytotoxicity at 10 µM is on record?
**A.** Its cytotoxicity at 10 µM is 8.21%.

**Q.** With `O=C(NCC(O)c1ccc(F)cc1F)c1cccc(F)c1` (stereo unspecified) as the compound, how does the cytotoxicity at 10 µM read?
**A.** Its cytotoxicity at 10 µM is 7.43%.

**Q.** With `CC(C)(C(=O)NCc1ccc(C#N)cc1)n1cc(Br)cn1` as the compound, how does the cytotoxicity at 10 µM read?
**A.** The cytotoxicity at 10 µM was 12.4%.

**Q.** Which cytotoxicity at 10 µM does the source give for `CC(C)(C)c1nccc(N2CCN(C3CCS(=O)(=O)C3)CC2)n1` (stereo unspecified) here?
**A.** Its cytotoxicity at 10 µM is 1.05%.

**Q.** Which cytotoxicity at 10 µM does the source give for `COc1cccc(CN(C(=O)NC2CC2)C2CCC(O)CC2)c1` (stereo unspecified) here?
**A.** Its cytotoxicity at 10 µM is 6.8%.

**Q.** Which cytotoxicity at 10 µM does the source give for `CN(C(=O)Nc1cccc(C#N)c1)C1CCN(c2ccccn2)CC1` here?
**A.** Its cytotoxicity at 10 µM is 1.66%.

**Q.** Which cytotoxicity at 10 µM does the source give for `CN(CCOc1cccc(Cl)c1)Cc1nnc(C(C)(C)C)o1` here?
**A.** The cytotoxicity at 10 µM was 8.65%.

**Q.** With `Brc1ccc(NCc2ccc(Cn3ccnc3)cc2)nc1` as the compound, how does the cytotoxicity at 10 µM read?
**A.** Its cytotoxicity at 10 µM is 21.8%.

**Q.** For `Cn1ccnc1COc1ccc(CSc2nncn2C2CC2)cc1`, which cytotoxicity at 10 µM is on record?
**A.** The cytotoxicity at 10 µM was 3.67%.

**Q.** Which cytotoxicity at 10 µM does the source give for `COc1cccc(N2CCC(CNC(=O)NCc3ccco3)C2)c1` (stereo unspecified) here?
**A.** Its cytotoxicity at 10 µM is -127%.

**Q.** Which cytotoxicity at 10 µM does the source give for `Cc1nc(S(=O)(=O)N2CCSCC2)cn1C` here?
**A.** The cytotoxicity at 10 µM was -9.09%.

**Q.** With `COCC(=O)N(C)Cc1ccc(OCc2cccs2)cc1` as the compound, how does the cytotoxicity at 10 µM read?
**A.** The cytotoxicity at 10 µM was 1.73%.

**Q.** With `Cc1csc(CNC(=O)Nc2ccc3c(c2)OCO3)n1` as the compound, how does the cytotoxicity at 10 µM read?
**A.** Its cytotoxicity at 10 µM is -15.7%.

**Q.** Which cytotoxicity at 10 µM does the source give for `CC(C)S(=O)(=O)NCC1CCCN(C(=O)c2ccc3c(c2)CCC3)C1` (stereo unspecified) here?
**A.** The cytotoxicity at 10 µM was -14.7%.

**Q.** Which cytotoxicity at 10 µM does the source give for `O=C(Cc1ccc2c(c1)OCO2)N[C@@H]1CCNC[C@H]1O` here?
**A.** Its cytotoxicity at 10 µM is 0.635%.

**Q.** For `O=C(C1CNCCO1)N1CCC(c2cc(N3CCCC3)ncn2)CC1` (stereo unspecified), which cytotoxicity at 10 µM is on record?
**A.** The cytotoxicity at 10 µM was 6.15%.

**Q.** For `CO[C@H]1CNC[C@@H]1NC(=O)c1cc(C)nc2c(C)c(C)ccc12`, which cytotoxicity at 10 µM is on record?
**A.** The cytotoxicity at 10 µM was 0.936%.

**Q.** Which cytotoxicity at 10 µM does the source give for `Cn1c(-c2ccccc2Cl)nc2cc(C(=O)NCCOCCO)cnc21` here?
**A.** Its cytotoxicity at 10 µM is -0.951%.

**Q.** With `Cc1cc(N2CCOC(C(F)(F)F)C2)nc(-c2ccccc2O)n1` (stereo unspecified) as the compound, how does the cytotoxicity at 10 µM read?
**A.** The cytotoxicity at 10 µM was -0.238%.

**Q.** With `CCc1cc(N2CCNCC2)n2nc(C)c(C)c2n1` as the compound, how does the cytotoxicity at 10 µM read?
**A.** The cytotoxicity at 10 µM was -2.59%.

**Q.** With `CC(COc1ccccc1)NCc1nc(-c2cccnc2)no1` (stereo unspecified) as the compound, how does the cytotoxicity at 10 µM read?
**A.** The cytotoxicity at 10 µM was -14.1%.

**Q.** For `NC(=O)c1cc(C2CCCN(C(=O)CCc3ccncc3)C2)n[nH]1` (stereo unspecified), which cytotoxicity at 10 µM is on record?
**A.** The cytotoxicity at 10 µM was -8.99%.

**Q.** With `Cc1ccccc1CNC(=O)CN1CCCC(Cc2nccn2C)C1` (stereo unspecified) as the compound, how does the cytotoxicity at 10 µM read?
**A.** The cytotoxicity at 10 µM was -15.4%.

**Q.** For `COc1cccc(COCC(=O)N2CCCCCC2)c1`, which cytotoxicity at 10 µM is on record?
**A.** Its cytotoxicity at 10 µM is -3.48%.

**Q.** With `O=C(CCCc1nnc(-c2ccccc2)o1)N1CCN(C2CC2)CC1` as the compound, how does the cytotoxicity at 10 µM read?
**A.** Its cytotoxicity at 10 µM is -12%.

**Q.** Which cytotoxicity at 10 µM does the source give for `CC(c1nc(C2CC2)no1)N1CCN(Cc2nnc(C3CC3)o2)CC1` (stereo unspecified) here?
**A.** The cytotoxicity at 10 µM was 7.7%.

**Q.** With `CC(C)C(=O)NCc1ccc(N(C)C)cc1` as the compound, how does the cytotoxicity at 10 µM read?
**A.** Its cytotoxicity at 10 µM is -18.1%.

**Q.** With `CNS(=O)(=O)c1cccc(CNC(=O)NCC2CCOC2)c1` (stereo unspecified) as the compound, how does the cytotoxicity at 10 µM read?
**A.** The cytotoxicity at 10 µM was -9.97%.

**Q.** For `CCCc1cc(C(=O)NCCn2nc3ccccn3c2=O)[nH]n1`, which cytotoxicity at 10 µM is on record?
**A.** The cytotoxicity at 10 µM was -3.56%.

**Q.** For `CCOc1cccc(NS(=O)(=O)c2cc(C(=O)O)cs2)c1`, which cytotoxicity at 10 µM is on record?
**A.** The cytotoxicity at 10 µM was -4.41%.

**Q.** With `CC(C)N(C)[C@@H]1CCN(c2ncccn2)[C@H]1Cc1ccncc1` as the compound, how does the cytotoxicity at 10 µM read?
**A.** Its cytotoxicity at 10 µM is -3.42%.

**Q.** For `CN(C)C(=O)NCc1nnn2c1CN(CC1CCOCC1)CCC2`, which cytotoxicity at 10 µM is on record?
**A.** The cytotoxicity at 10 µM was -128%.

**Q.** With `NCC1(c2cccc(Br)c2)CCOCC1` as the compound, how does the cytotoxicity at 10 µM read?
**A.** The cytotoxicity at 10 µM was -8.45%.

**Q.** For `CC(C)N(C)Cc1nnn2c1CN(Cc1cccnc1)CCC2`, which cytotoxicity at 10 µM is on record?
**A.** Its cytotoxicity at 10 µM is 11.3%.

**Q.** With `O=c1c(=CS(=O)(=O)Nc2ccc(Cl)cc2)[nH]c(=O)n2cccc12` as the compound, how does the cytotoxicity at 10 µM read?
**A.** The cytotoxicity at 10 µM was -7.67%.
